ChEMBL document CHEMBL1142832, “Potent 4-aminopiperidine based antimalarial agents” (Bioorg Med Chem Lett, 2005)

Assays:
HFF = assay: Cytotoxicity of compound was determined in human foreskin fibroblast assay; type: functional
In short: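 Human foreskin fibroblasts were assayed in quadruplicate, and the average toxicity value is reported in nM.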

Plasmodium falciparum [1] = assay: Inhibition against multidrug-resistant Plasmodium falciparum infected erythrocytes; type: functional, organism-based
In short: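 Multidrug-resistant P. falciparum Dd2 was grown in human red blood cells and assayed at the late ring stage. Parasite growth was read as [3H]-hypoxanthine incorporation. Each compound was run in duplicate, and the mean IC50 (nM) is reported.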

Plasmodium falciparum [2] = assay: Inhibitory concentration against chloroquine-sensitive Plasmodium falciparum; type: functional, organism-based
Homo sapiens = organism: Homo sapiens; assay: Percent remaining of compound was determined in human S9 liver microsomes at 1 hr; conditions: Liver S9 fraction
Mus musculus = organism: Mus musculus; assay: Percent remaining of compound was determined in mouse S9 liver microsomes at 1 hr; conditions: Liver S9 fraction

Structure (SMILES)	Cytotoxicity (HFF) [nM]	IC50 (Plasmodium falciparum [1]) [nM]	IC50 (Plasmodium falciparum [2]) [nM]	level, % of control (Homo sapiens) [%]	level, % of control (Mus musculus) [%]
c1ccc(C(CN2CCC(NCCCN3CCCCC3)CC2)c2ccccc2)cc1	1200	200			
CN(C)CCCNC1CCN(CC(c2ccccc2)c2ccccc2)CC1	1300	300			
CCN(CC)CCCNC1CCN(CCc2ccc(-c3ccccc3)cc2)CC1	1200	400			
CCN(CC)CCCNC1CCN(CCC2CCCCC2)CC1	2900	920			
CCN(CCCNC1CCN(CC(c2ccccc2)c2ccccc2)CC1)CC(c1ccccc1)c1ccccc1	9900	900			
CCN(CCCNC1CCN(CC(c2ccccc2)c2ccccc2)CC1)CCC1CCCCC1	2100	250			
CCN(CC)CCCNC1CCN(CCc2ccc(Cl)cc2)CC1	2700	850			
CCN(CCCNC1CCN(CC(c2ccccc2)c2ccccc2)CC1)CCc1ccc(Cl)cc1	2000	200			
c1ccc(C(CN2CCC(NCCCN3CCCC3)CC2)c2ccccc2)cc1	2500	200			
c1ccc(Oc2ccc(CNCCCNC3CCN(CC4CCCCC4)CC3)cc2)cc1			30		
CCNCCCNC1CCN(CC(c2ccccc2)c2ccccc2)CC1	2600	2500			
CCN(CCCNC1CCN(CC(c2ccccc2)c2ccccc2)CC1)CC1CCCCC1	2200	200			
CCN(CC)CCCNC1CCN(CC2CCCCC2)CC1	6000	4300			
CCN(CC)CCCNC1CCN(CC(c2ccccc2)c2ccccc2)CC1	9900	900	30		
CCN(CCCNC1CCN(CC(c2ccccc2)c2ccccc2)CC1)CCc1ccc(-c2ccccc2)cc1	7600	75		45	113
